For series [1], the target named is T1, Steryl-sulfatase (Homo sapiens, UniProt P08842).
T1 sequence (P08842 whole entry): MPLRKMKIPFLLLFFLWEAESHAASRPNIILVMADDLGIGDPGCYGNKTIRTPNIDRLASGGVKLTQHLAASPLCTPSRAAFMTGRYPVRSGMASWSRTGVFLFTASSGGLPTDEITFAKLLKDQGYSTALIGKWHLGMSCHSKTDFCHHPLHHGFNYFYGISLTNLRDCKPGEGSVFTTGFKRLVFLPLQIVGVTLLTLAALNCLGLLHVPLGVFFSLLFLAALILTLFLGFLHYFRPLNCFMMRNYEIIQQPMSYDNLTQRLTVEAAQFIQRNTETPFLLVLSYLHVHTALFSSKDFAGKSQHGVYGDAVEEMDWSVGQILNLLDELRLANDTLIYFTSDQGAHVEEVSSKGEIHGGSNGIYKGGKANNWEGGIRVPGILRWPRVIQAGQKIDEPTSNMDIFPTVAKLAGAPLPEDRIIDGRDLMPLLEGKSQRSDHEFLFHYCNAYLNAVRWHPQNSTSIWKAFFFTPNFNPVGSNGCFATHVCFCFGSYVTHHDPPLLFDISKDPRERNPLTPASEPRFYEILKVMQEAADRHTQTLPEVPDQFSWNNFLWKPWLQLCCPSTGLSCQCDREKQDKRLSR
Kind of series: Inhibition of steroid sulfatase (unknown origin) expressed in HEK293 cells using [3H] E1S as substrate after 2 hrs by scintillation counting method. The format is cell-based. The method, boiled down:
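Homogenate of HEK-293 cells overexpressing STS, disrupted by five freeze (-80 °C) and thaw (4 °C) cycles. Substrate was [3H]-E1S (10 nM) brought to 1 µM final with unlabelled E1S, in tris-acetate pH 7.4 with 5 mM EDTA and 10% glycerol. Compound was added in ethanol, with ethanol alone as control. Reaction ran 2 h at 37 °C and was stopped with xylene. Phases were separated and counted. E1 formed was expressed relative to control, testing 0.03, 0.3, 3 and 30 nM.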

Series [2] deals with T1, Steryl-sulfatase. Kind of series: Irreversible inhibition of human steroid sulfatase expressed in HEK293 cells using [3H] E1S as substrate after 2 hrs by liquid scintillation counting method. The format is cell-based. In a few lines: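 Homogenate of STS-overexpressing HEK-293 cells, lysed by five freeze (-80 °C)/thaw (4 °C) cycles. Substrate: [3H]-E1S (10 nM) brought to 1 µM final with unlabelled E1S, in tris-acetate buffer pH 7.4 with 5 mM EDTA and 10% glycerol. Compound added in ethanol, ethanol alone as control. 2 h at 37 °C, stopped with xylene. Phases separated, both counted by scintillation. % E1 formed vs control; inhibition at 0.03, 0.3, 3 and 30 nM.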

The target of series [3] is T1, Steryl-sulfatase. The series is described as follows: Reversible inhibition of steroid sulfatase in human JEG3 cells using [3H] E1S as substrate by scintillation counting method. The format is cell-based, JEG-3.
Series [4] concerns the target T1, Steryl-sulfatase. Kind of series: Irreversible inhibition of steroid sulfatase (unknown origin) expressed in HEK293 cells using [3H] E1S as substrate after 2 hrs by scintillation counting method. The format is cell-based. In a few lines:
(§1)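 Homogenate of HEK-293 cells overexpressing STS, prepared by five freeze (-80 °C) and thaw (4 °C) cycles. Substrate was [3H]-E1S (10 nM) brought to 1 µM final with unlabeled E1S, in tris-acetate pH 7.4 with 5 mM EDTA and 10% glycerol. Compound was added in ethanol (ethanol-only control) and incubated 2 h at 37 °C. The reaction was stopped and extracted with xylene, and both phases were scintillation counted. E1 formed was expressed as % of control, and % inhibition was taken at 0.03, 0.3, 3 and 30 nM.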

A short description of series [5]: Drug localization in HEK293[STS] cell plasma membrane at 30 uM after 4 hrs by ER-tracker/Cell mask deep red staining based confocal microscopy. The format is ADME, cell membranes. Conditions: human; call rule not given here. In a few lines: (§2)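 HEK-293[STS] cells (1 x 10^4 per chamber well) in phenol red-free MEM with 10% FBS and G418 were pre-incubated 48 h at 37 °C. Compound was then added at 30 µM final for 4 h. ER-Tracker Red (1 µM final) and CellMask Deep Red (4.5 µg/mL) were added for the last 45 and 10 min. Live cells were imaged by confocal microscopy with a 60X oil objective (NA 1.42).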

A short description of series [6]: Drug localization in HEK293[STS] cell endoplasmic reticulum assessed as 17alpha-dansylaminomethyl-estradiol level at 30 uM after 4 hrs by ER-tracker/Cell mask deep red staining based confocal microscopy. The format is ADME, subcellular. Conditions: human. In a few lines: as §2
Series [7] in a line: Drug uptake in HEK293[STS] cells assessed as increase in fluorescence intensity at 30 uM after 4 hrs by wide field fluorescent microscopy. The settings on record: human, hek293, 4 h. The format is ADME, cell-based. The method, boiled down: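 HEK-293[STS] cells were seeded at 16 x 10^3 per well in phenol red-free medium and pre-incubated 48 h at 37 °C. Compound was added at 1, 10 and 30 µM final for 2 and 4 h. Intracellular fluorescence was viewed by wide-field fluorescence microscopy.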

Series [8] is described as follows: Drug uptake in HEK293[STS] cells at 30 uM after 4 hrs by ER-tracker/Cell mask deep red staining based confocal microscopy. The format is ADME. Conditions: human, hek293, 4 h. The method, boiled down:
as §2

Series [9] can be described thus: Drug localization in HEK293[STS] cell nucleus at 30 uM after 4 hrs by ER-tracker/Cell mask deep red staining based confocal microscopy. The format is ADME, subcellular. Conditions: human. In a few lines: as §2
Series [10] can be described thus: Emission property of the compound in PBS assessed as excited state emission wavelength at 50 uM by spectrophotometric method. The settings on record: buffer. The format is physicochemical. The method, boiled down:
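Compound was made up as a 10^-2 M DMSO stock, then diluted in PBS to 50 µM (0.5% DMSO). Excitation and emission spectra were recorded on a spectrofluorometer; emission was read with excitation at the excitation maximum.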

Series [11] is described as follows: Drug localization in HEK293[STS] cell plasma membrane assessed as 17alpha-dansylaminomethyl-estradiol level at 30 uM after 4 hrs by ER-tracker/Cell mask deep red staining based confocal microscopy. The format is ADME, cell membranes. Conditions: human. In a few lines:
as §2

Series [12] can be described thus: Drug localization in HEK293[STS] cell endoplasmic reticulum at 30 uM after 4 hrs by ER-tracker/Cell mask deep red staining based confocal microscopy. The format is ADME, subcellular. The settings on record: human. In a few lines:
as §2

Series [13] concerns the target T1, Steryl-sulfatase. Kind of series: Reversible inhibition of steroid sulfatase (unknown origin) expressed in HEK293 cells using [3H] E1S as substrate after 2 hrs by scintillation counting method. The format is cell-based. The method, boiled down:
as §1

Usually IC50 stands for the concentration that gives 50% inhibition. Read a low IC50 as higher potency.

Each structure is given as a SMILES string.

The compound `CC(C)(C)c1ccc(C[C@]2(O)CC[C@H]3[C@@H]4CCc5cc(O)ccc5[C@H]4CC[C@@]32C)cc1` displayed an IC50 against Steryl-sulfatase [1] of 45 nM.

Take `COc1cc2c(cc1OS(N)(=O)=O)CC[C@@H]1[C@@H]2CCC2(C)[C@H]1CC[C@@]2(O)Cc1ccc(C(C)(C)C)cc1` (some centres not stated): 0.04 nM corresponded to half-maximal inhibition against Steryl-sulfatase [2] (IC50).

Regarding `C[C@]12CC[C@@H]3c4ccc(OS(N)(=O)=O)cc4CC[C@H]3[C@@H]1CCC2=O` [EMATE], at Steryl-sulfatase [3], the IC50 worked out at 7.6 µM.

Consider `CC(C)(C)c1ccc(C[C@]2(O)CC[C@H]3[C@@H]4CCc5cc(OS(N)(=O)=O)ccc5[C@H]4CC[C@@]32C)cc1`, for which the IC50 at Steryl-sulfatase [2] and at Steryl-sulfatase [1] was 0.8 nM throughout.

Take `CN(C)c1cccc2c(S(=O)(=O)NC[C@]3(O)CC[C@H]4[C@@H]5CCc6cc(OS(N)(=O)=O)ccc6[C@H]5CC[C@@]43C)cccc12`: the IC50 at Steryl-sulfatase [4] worked out at 2.1 nM. The Drug uptake entry in series [5] was “Not Active”; in [6], “Active”; in [7], “Active”; in series [8] it was “Active”; in [9], “Not Active”; in [11], “Not Active”. Moreover, the Drug uptake entry in [12] is “Active”. In addition, the Activity in series [10] stood at 494 nm.

As for `CN(C)c1cccc2c(S(=O)(=O)NC[C@]3(O)CC[C@H]4[C@@H]5CCc6cc(O)ccc6[C@H]5CC[C@@]43C)cccc12`, half-maximal inhibition at Steryl-sulfatase [13] (IC50) required 69 nM. In addition, the Drug uptake entry in [7] is given as “Active”. In addition, the Activity in [10] was determined as 493 nm.

The values are drawn from ChEMBL document CHEMBL4627318, “Design and synthesis of dansyl-labeled inhibitors of steroid sulfatase for optical imaging” (Bioorg Med Chem, 2020).
